Columns and labels:
bovine SOD1 = assay: Inhibition of bovine SOD1 activity in pH 7.4 buffer; format: biochemical; details: 1 μM SOD1, 5 μM compound, 60 min, 37 °C, 1% DMSO
Procedure, shortened: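 Bovine SOD1 (1 μM) was preincubated 60 min at 37 °C with 5 μM test compound in pH 7.4 buffer containing 1% DMSO. Activity was then measured with a SOD1-specific superoxide dismutase assay kit. Control was the same buffer with 1% DMSO. n ≥ 3, each condition in duplicate; results are mean ± SD.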

CcO [1] = assay: CcO activity in treated HeLa cells; format: cell-based, human; details: HeLa cells treated 24 h with 50 μM, then lysed
Procedure, shortened: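 HeLa cells were treated 24 h with 50 μM test compound and lysed. Ferrocytochrome c (cytochrome c reduced with dithiothreitol) was added, and the absorbance change at 550 nm was followed, using a reduced–oxidized extinction difference of 21.84. One unit oxidizes […] at pH 7.4, 25 °C. Control was a blank containing 1% DMSO. Results are mean ± SD of at least three experiments in duplicate.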

CcO [2] = assay: CcO activity in lysates of untreated HeLa cells; format: biochemical, human; details: incubation for 30 min with 50 μM
Procedure, shortened: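 Untreated HeLa cells were lysed, and lysates were incubated 30 min with 50 μM test compound. CcO activity was then read with a human CcO ELISA kit. Control was a blank containing 1% DMSO. Results are mean ± SD of at least three experiments, each condition in duplicate.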

tyrosinase from potato = assay: Tyrosinase activity; format: biochemical; details: 50 μM, incubation for 0–20 min
Procedure, shortened: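 Tyrosinase was isolated and purified from potato. The enzyme extract was preincubated at 30 °C in 0.05 M phosphate buffer pH 6.8 containing 50 μM test compound. L-DOPA was added from a 5 mM solution. DOPAchrome formation was followed at 475 nm over time (ε = 3600), and the initial rate gave activity. Control was a blank with 1% DMSO.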

Compound	SOD1 activity, % of the control (bovine SOD1) [%]	CcO activity relative to control (CcO [1])	CcO activity in lysates of untreated cells (CcO [2])	reduction in tyrosinase activity relative to the control (tyrosinase from potato)
CCN(CC)C(=S)S [DDC, diethyldithiocarbamate]	> 60			
[N-]=[N+]=[N-].[Na+] [NaN3]		complete inactivation of CcO	complete inactivation of CcO	
[SH-].[SH-].[S]=[Mo]=[S] [TM, tetrathiomolybdate]		reduced to half of that of the control	partial	complete inactivation of the enzyme
